Rows were chosen to be rich in hits. Some 3.7% of all compounds tested hit in one or more screens of this group.
proCasp7 act = activates human procaspase-7, counter-screen for procaspase-3 activators | activation, % at 8.5 µM | recombinant procaspase-7, Ac-DEVD-pNA absorbance 405 nm; D23A/D198A/D206A triple mutant, cannot self-cleave; scale: DMSO 0, 5 µM enzyme 100 | P55210 | hit rate 0.093% among 330,000;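 active means percent activation above the screen-wide mean plus 3 SD, cut at about 25% in these data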
Target sequence (P55210 whole entry D23A/D198A/D206A): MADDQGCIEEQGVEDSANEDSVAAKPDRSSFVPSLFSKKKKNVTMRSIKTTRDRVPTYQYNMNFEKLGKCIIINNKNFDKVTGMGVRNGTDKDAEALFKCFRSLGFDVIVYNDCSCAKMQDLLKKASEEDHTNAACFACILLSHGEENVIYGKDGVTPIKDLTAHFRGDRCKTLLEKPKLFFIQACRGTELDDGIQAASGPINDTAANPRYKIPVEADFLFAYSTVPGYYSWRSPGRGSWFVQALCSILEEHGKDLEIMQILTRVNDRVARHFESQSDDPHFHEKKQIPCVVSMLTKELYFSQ
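System: Uncleavable procaspase-7 mutant enzyme; Amount: 2 µM procaspase-7 mutant as dispensed; Schedule: 1 h compound preincubation, 2 h substrate cleavage, 25 °C; Measured by: 405 nm absorbance of p-nitroaniline; Evaluation: percent activation from buffer-corrected 0–120 min absorbance change; Control set: low DMSO alone, high DMSO plus 5 µM PC-7.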
MPTP inh = blocks calcium-induced mitochondrial swelling; inhibition, % at 10 µM; isolated mouse mitochondria, Ca2+ swelling absorbance, 30 min; AID 602449; hit rate 1.4% among 360,000;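 active means inhibition of 50% or more, scaled per plate between neutral and stimulator controls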;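 further: 0% = DMSO wells given calcium and 100% = 1 mM EGTA wells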
proCasp3 act = activates human procaspase-3. activation, % at 8.5 µM. P42574. hit rate 0.11% among 330,000. recombinant procaspase-3 D3A, Ac-DEVD-pNA absorbance 405 nm;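 active means activation above the mean of all tested compounds plus 3 SD, cut at about 21% in these data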;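 further: 0% = DMSO alone and 100% = DMSO wells spiked with extra 5 µM PC-3 D3A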
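material = Procaspase-3 D3A mutant | probe or stimulus = Ac-DEVD-pNA | compound = single dose, 8.5 µM nominal compound, 0.8% DMSO | timing = 1 h preincubation, 2 h reaction | measured by = 405 nm absorbance of p-nitroaniline, reads at 0 and 120 min | benchmarks = DMSO-only low control, 5 µM PC-3 D3A high control | repeats = singlicate, each compound tested once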
NR3A LBD binder = modulates the human NR3A ligand-binding domain | NR3A LBD differential scanning fluorimetry, Tm shift; 0% = protein alone, 100% = glycine-bound protein | Tm shift relative to glycine control, % at 25 µM | hit rate 2.5% among 340,000;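 active means melting temperature shift of at least 10% of the positive control shift, at one fixed dose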
aDG glyco act = increases alpha dystroglycan glycosylation; activation, % at 10 µM; hit rate 0.22% among 360,000; Pro5-aDG cells, alpha-DG glycosylation AlphaScreen (IIH6); 0% Pro5, 100% B10-LARGE cell signal;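 active means activation of at least 8% versus controls, or a plate z-score of at least 8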;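 further: Pro5 are CHO cells carrying HIG-tagged alpha-DG that lacks glycosylation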
Numbers without * were called inactive; . = not tested or not shown.

SMILES	proCasp7 act	MPTP inh	proCasp3 act	NR3A LBD binder	aDG glyco act
N=C1/C(=C/c2cccn2CCOc2ccccc2)C(=O)N=C2SC=C(c3ccccc3)N12	-15	15	-17	23*	0
CC1(C(=O)NCc2cccnc2)CCN1C(=O)c1cccc(F)c1 (configuration not stated)	.	-1	.	.	0
O=C1/C(=C/c2ccc(F)cc2)Oc2cc(OC(=O)N3CCOCC3)ccc21	-3	4	-4	0	0
Cc1cccc(N=Cc2c(O)cc(C)oc2=O)c1	2	0	10	-3	0
Cn1nc(C(=O)Nc2ccc(Cl)cc2)cc1C(=O)Nc1ccc(Cl)cc1	4	0	4	-13	0
COC(=O)C1OC(OC2CC[C@]3(C)C(CC[C@@]4(C)[C@@H]3CC=C3[C@@H]5CC(C)(C)CC[C@]5(C(=O)OC5OC(CO)C(O)C(O)C5O)CC[C@]34C)C2(C)C)C(O)C(O)C1O[C@H]1OCC(O)C(O)C1O (some centres not stated)	3	-10	2	15*	1
COc1cc(C(C(=O)NC2CCCCC2)N(C(=O)Cc2c[nH]c3ccccc23)c2ccc(C)cc2)cc(OC)c1OC (configuration not stated)	7	0	-6	26*	0
Cc1onc(-c2ccccc2Cl)c1C(=O)OCC(=O)c1ccc2c(c1)OCCO2	-1	2	1	12*	0
CN(Cc1c(C(=O)N/N=C/c2cccs2)nnn1-c1nonc1N)c1ccccc1	-3	4	8	16*	0
C#CCN(C[C@@H]1[C@@H](OC(=O)NCc2ccc(OC)c(OC)c2)[C@@H](OC(=O)NCc2ccc(OC)c(OC)c2)CN(C(=O)OC(C)C)N1C(=O)OC(C)C)S(=O)(=O)c1ccc(C)cc1	.	-1	.	.	1
COc1ccc(NC(=O)COC(=O)Cc2coc3cc(OC)ccc23)c(OC)c1	-2	0	0	2	0
O=C(CNC(=S)N(Cc1ccccc1F)C1CCCCC1)NC1CC1	11	-1	4	11*	0
COc1ccc(C(=O)Nc2ccc3c(c2)OCO3)cc1S(=O)(=O)N1CCOCC1	.	0	.	.	0
CCNC(=O)C1(C)CCN(Cc2csc(-c3ccccc3)n2)C1 (configuration not stated)	.	-1	.	.	0
C/C=C/c1ccc2c(c1)O[C@H](CN(C)C(=O)NC1CCCC1)[C@H](C)CN([C@H](C)CO)S2(=O)=O	.	0	.	.	0
Cc1cc(C)c(C#N)c(SCC(=O)C(C)(C)C)n1	-5	0	-2	-9	0
O=C(O)CN1C(=O)/C(=C/C=C/c2ccccc2)SC1=S	-1	8	0	21*	0
CSc1ccc(S(=O)(=O)Nc2ccc(NC(C)=O)cc2)cc1	-3	0	2	5	0
Fc1cccc(CCN2CCNC[C@@H]2CC2CCCCC2)c1	1	-1	-2	-1	0
CNC(=S)Nc1cc(C(F)(F)F)ccc1Cl	-2	0	-8	8	0
COc1ccc(C(=O)N[C@H](C(=O)Nc2cccc(S(=O)(=O)N3CCOCC3)c2)C(C)C)cc1	.	2	.	.	0
CCCCCCCCCCCCCCCC(O)C[N+](C)(C)CCO (configuration not stated)	.	2	.	-11	0
CC(C)CCNC(=O)NC(=O)COC(=O)/C=C/c1cccc([N+](=O)[O-])c1	7	1	-1	0	0
CC(=O)Nc1ccc(NC(=O)CSc2nnc(NC(=O)c3ccc(Br)o3)s2)cc1	4	-1	-2	16*	0
COc1cccc(C(=O)Nc2ccc(NC(=O)C(C)(C)C)cn2)c1	6	-3	-5	17*	1
SMILES	proCasp7 act	MPTP inh	proCasp3 act	NR3A LBD binder	aDG glyco act
CCCN(CCC)Cc1c(C(=O)N/N=C/c2c[nH]c3ccccc23)nnn1-c1nonc1N	4	0	-7	22*	0
COc1cc(C(=O)Nc2ccc(NC(=O)c3cccc(Cl)c3)nc2)cc(OC)c1OC	.	0	.	27*	0
O=S1(=O)C=C[C@H](COCc2ccccc2)N1	.	-2	.	.	0
COc1cccc(-c2nc3n(n2)CCc2ccccc2-3)c1	.	0	.	.	0
CCOC(=O)C1=CCN(S(=O)(=O)c2ccccc2Br)C1c1cccc(C)c1 (configuration not stated)	.	0	.	.	0
CC(=O)Nc1ccc(C2=NNC(=Nc3cccc(S(=O)(=O)N(C)C)c3)SC2)cc1	-10	0	-15	12*	0
O=C1CN(C(=O)CSc2nc(-c3ccccc3)cs2)c2ccccc2N1	4	0	0	0	0
Cc1ccc(C(CC(=O)N2CCCCC2)c2ccccc2)c(O)c1C (configuration not stated)	-4	2	1	13*	0
COc1ccc(CCNC(=S)NCCc2ccc(OC)c(OC)c2)cc1OC	1	0	-16	27*	0
